Measurements reported in ChEMBL document CHEMBL4699636, “Novel 2,7-Diazaspiro[4,4]nonane Derivatives to Inhibit Mouse and Human Osteoclast Activities and Prevent Bone Loss in Ovariectomized Mice without Affecting Bone Formation” (J Med Chem, 2020).
Activity calls are given as the source filed them. The rule behind the calls is not given here.

What was measured:
[1] = test system: Osteoclast (Homo sapiens); test: Toxicity in human peripheral blood cell-derived osteoclasts assessed as reduction in osteoclasts number up to 20 uM incubated for 48 hrs by TRAP-staining based assay
[2] = test system: Mus musculus; test: Antiosteoporotic activity in C57BL6/J mouse model of OVX-induced bone loss assessed as trabecular bone volume per tissue volume level in tibial metaphysis at 20 mg/kg, ip QD for 4 weeks by microCT analysis (17.49 +/- 2.91 %); assay type: functional
[3] = Toxicity in C57BL6/J mouse model of OVX-induced bone loss assessed as effect on bone formation by measuring mineralizing mineral apposition rate level in femoral metaphysis at 20 mg/kg, ip QD for 4 weeks by histomorphometry (1.62 +/ 0.21 um/d (lcm)); assay type: organism-based; conditions: in vivo, 672 h
[4] = Toxicity in C57BL6/J mouse model of OVX-induced bone loss assessed as effect on body weight at 20 mg/kg, IP QD for 4 weeks; assay type: organism-based; conditions: in vivo, 672 h
In short: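 Body weight tracked in 12-week-old OVX C57BL6/J mice during 4 weeks of ip 20 mg/kg q.d. or b.i.d. dosing in 0.485% carboxymethylcellulose/3% Tween 80, 10 mL/kg.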

[5] = test system: Osteoclast; test: Inhibition of resorption activity of mouse peripheral blood cell-derived osteoclasts at 5-10 uM incubated for 48 hrs by Kossa-staining based assay; assay type: functional, tissue-based; conditions: dose microM 5-10, time 48.0 hrs, in the assay text read “bone marrow-derived” for “peripheral blood cell-derived”
In short: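 Osteoclasts from C57BL/6J mouse bone marrow, M-CSF then M-CSF 30 ng/mL plus RANKL 100 ng/mL. Day-3 cells reseeded on calcium phosphate-coated wells, compound added next day in 0.5% DMSO for 48 h, 8 wells per condition. 4 wells TRAP-stained for osteoclast counts, 4 von Kossa-stained for resorbed area. Activity expressed as resorption normalized to osteoclast number.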

[6] = test system: Mus musculus; test: Antiosteoporotic activity in C57BL6/J mouse model of OVX-induced bone loss assessed as degree of anisotropy (range 0-1) level in tibial metaphysis at 20 mg/kg, ip BID for 4 weeks by microCT analysis (0.53 +/- 0.07); assay type: functional
[7] = test system: Mus musculus; test: Antiosteoporotic activity in C57BL6/J mouse model of OVX-induced bone loss assessed as trabecular number level in femoral metaphysis at 20 mg/kg, ip QD for 4 weeks by histomorphometry (2.99 +/- 0.80 /mm); assay type: functional
In short: (§1)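 OVX mice, 12 weeks old, ip 20 mg/kg q.d. or b.i.d. for 4 weeks in CMC/Tween 80 vehicle. Distal right femur taken day 28. Static trabecular parameters measured on one 4-µm Masson-Goldner trichrome section, ROI 0.75 mm². n=10 per group, 9 in OVX+vehicle.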

[8] = test system: Mus musculus; test: Antiosteoporotic activity in C57BL6/J mouse model of OVX-induced bone loss assessed as structure model index level in tibial metaphysis at 20 mg/kg, ip QD for 4 weeks by microCT analysis (1.92 +/- 0.19); assay type: functional; conditions: dose […]
[9] = Toxicity in C57BL6/J mouse model of OVX-induced bone loss assessed as effect on osteoclast numbers per bone perimeter at 20 mg/kg, IP BID for 4 weeks; assay type: organism-based; conditions: in vivo, 672 h
In short: as §1

[10] = test system: Mus musculus; test: Antiosteoporotic activity in C57BL6/J mouse model of OVX-induced bone loss assessed as cortical thickness level in tibial diaphysis at 20 mg/kg, ip BID for 4 weeks by microCT analysis (179.27 +/- 7.57 um); assay type: functional
[11] = test system: Osteoclast (Homo sapiens); test: Inhibition of resorption activity of human peripheral blood cell-derived osteoclasts incubated for 48 hrs by Kossa-staining based assay
[12] = test system: Mus musculus; test: Antiosteoporotic activity in C57BL6/J mouse model of OVX-induced bone loss assessed as trabecular bone volume per tissue volume level in femoral metaphysis at 20 mg/kg, ip QD for 4 weeks by histomorphometry (11.67 +/- 2.37%); assay type: functional
In short: as §1

[13] = Toxicity in C57BL6/J mouse model of OVX-induced bone loss assessed as effect on bone formation by measuring mineralizing surface per trabecular bone surface level in femoral metaphysis at 20 mg/kg, ip QD for 4 weeks by histomorphometry (27.90 +/ 8.22 %); assay type: organism-based; conditions: in vivo, 672 h
[14] = test system: Mus musculus; test: Antiosteoporotic activity in C57BL6/J mouse model of OVX-induced bone loss assessed as trabecular pattern factor level in tibial metaphysis at 20 mg/kg, ip BID for 4 weeks by microCT analysis (17.17 +/- 3.41 […]); assay type: functional
[15] = test system: Mus musculus; test: Antiosteoporotic activity in C57BL6/J mouse model of OVX-induced bone loss assessed as degree of anisotropy (range 0-1) level in tibial metaphysis at 20 mg/kg, ip QD for 4 weeks by microCT analysis (0.53 +/- 0.07); assay type: functional
[16] = Toxicity in C57BL6/J mouse model of OVX-induced bone loss assessed as effect on bone formation by measuring number of osteoblasts per bone surface level in femoral metaphysis at 20 mg/kg, ip QD for 4 weeks by histomorphometry (4.55 +/ 2.53 /mm); assay type: organism-based; conditions: in vivo, 672 h
In short: as §1

[17] = biological target: Dedicator of cytokinesis protein 5 (Homo sapiens, UniProt Q9H7D0); test: Inhibition of C-terminal 6-histidine tagged human DOCK5 (1212 to 1642 residues) expressed in Escherichia coli assessed as reduction in nucleotide exchange efficiency at 20 to 60 uM by N-methylanthraniloyl-GDP fluorescence based nucleotide exchange assay; conditions: dose microM 20-60
Chain of Dedicator of cytokinesis protein 5 (Q9H7D0 whole entry, the tested form may be a part): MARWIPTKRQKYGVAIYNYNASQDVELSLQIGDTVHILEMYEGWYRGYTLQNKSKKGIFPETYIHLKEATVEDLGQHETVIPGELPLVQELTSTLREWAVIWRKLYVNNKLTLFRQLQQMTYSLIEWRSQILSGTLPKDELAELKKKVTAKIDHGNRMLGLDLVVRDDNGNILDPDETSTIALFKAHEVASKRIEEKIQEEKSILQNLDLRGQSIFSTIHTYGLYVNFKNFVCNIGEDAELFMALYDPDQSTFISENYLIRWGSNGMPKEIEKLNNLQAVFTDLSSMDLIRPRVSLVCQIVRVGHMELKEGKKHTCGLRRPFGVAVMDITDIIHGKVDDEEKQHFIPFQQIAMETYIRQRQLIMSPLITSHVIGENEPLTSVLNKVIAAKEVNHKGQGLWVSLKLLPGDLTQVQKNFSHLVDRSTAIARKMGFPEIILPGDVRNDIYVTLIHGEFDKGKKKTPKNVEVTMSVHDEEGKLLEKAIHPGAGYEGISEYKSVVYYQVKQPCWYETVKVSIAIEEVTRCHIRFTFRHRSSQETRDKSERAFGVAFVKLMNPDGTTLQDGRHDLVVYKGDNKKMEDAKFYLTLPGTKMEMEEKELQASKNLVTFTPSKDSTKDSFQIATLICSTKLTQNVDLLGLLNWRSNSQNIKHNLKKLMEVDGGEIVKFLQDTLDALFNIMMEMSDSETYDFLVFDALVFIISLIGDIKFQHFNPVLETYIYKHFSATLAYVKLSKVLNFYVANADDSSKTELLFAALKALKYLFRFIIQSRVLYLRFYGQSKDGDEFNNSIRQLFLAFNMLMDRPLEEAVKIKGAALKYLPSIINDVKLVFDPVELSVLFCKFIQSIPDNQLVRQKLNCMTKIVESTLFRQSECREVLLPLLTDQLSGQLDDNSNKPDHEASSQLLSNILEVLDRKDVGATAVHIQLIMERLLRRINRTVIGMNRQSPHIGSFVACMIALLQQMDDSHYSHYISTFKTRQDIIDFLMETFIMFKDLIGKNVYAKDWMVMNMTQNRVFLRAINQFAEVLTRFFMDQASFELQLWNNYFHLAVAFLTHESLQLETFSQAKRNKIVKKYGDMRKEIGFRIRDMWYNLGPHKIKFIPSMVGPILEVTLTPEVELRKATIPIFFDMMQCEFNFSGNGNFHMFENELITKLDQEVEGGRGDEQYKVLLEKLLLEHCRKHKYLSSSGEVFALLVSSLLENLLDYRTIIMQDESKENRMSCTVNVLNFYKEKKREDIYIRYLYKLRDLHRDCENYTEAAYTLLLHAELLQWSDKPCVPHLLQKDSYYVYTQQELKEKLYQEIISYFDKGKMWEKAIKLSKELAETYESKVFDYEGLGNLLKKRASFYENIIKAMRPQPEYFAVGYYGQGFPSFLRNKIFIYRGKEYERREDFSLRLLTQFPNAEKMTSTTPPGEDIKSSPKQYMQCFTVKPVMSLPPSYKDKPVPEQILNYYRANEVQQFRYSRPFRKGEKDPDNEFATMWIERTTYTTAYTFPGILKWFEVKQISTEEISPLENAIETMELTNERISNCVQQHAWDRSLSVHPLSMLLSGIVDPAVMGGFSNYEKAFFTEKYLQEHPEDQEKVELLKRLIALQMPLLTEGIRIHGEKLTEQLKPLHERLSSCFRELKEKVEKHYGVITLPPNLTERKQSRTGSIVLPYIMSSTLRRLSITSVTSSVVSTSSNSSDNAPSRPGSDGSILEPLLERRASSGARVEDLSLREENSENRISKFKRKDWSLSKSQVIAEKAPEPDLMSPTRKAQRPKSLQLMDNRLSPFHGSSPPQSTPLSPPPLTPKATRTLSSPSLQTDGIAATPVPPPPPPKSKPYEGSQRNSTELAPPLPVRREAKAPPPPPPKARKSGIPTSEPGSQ
In short: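 Mant-GDP-loaded His-tagged human RAC1 at 2.0 µM with 100 nM DOCK5 (residues 1212-1642) or TRIOGEF1 (R1232-T1550), both E. coli-expressed. Buffer: 50 mM Tris pH 8, 300 mM NaCl, 2 mM MgCl2, 1 mM DTT, 1% DMSO, 25 °C. Reaction started with 100 µM GTP. Fluorescence decay read at ex 360/em 440 nm, kobs by single-exponential fit, compound at 0, 20 or 60 µM, duplicates, as % of activity.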

[18] = Toxicity in C57BL6/J mouse model of OVX-induced bone loss assessed as effect on bone formation by measuring mineralizing surface per trabecular bone surface level in femoral metaphysis at 20 mg/kg, ip BID for 4 weeks by histomorphometry (27.90 +/ 8.22 %); assay type: organism-based; conditions: in vivo, 672 h

IC50 [11]: 3.44 µM
inhibition [17]: 45%
SMILES: O=S1(=O)N(c2ccccc2)C[C@H](O)[C@]12CCN(Cc1ccc(Cl)cc1)C2 (racemic)
Activity [1]: Non-Toxic
Activity [2]: 19.48%
Activity [3]: 1.82 micrometer/day
Activity [4]: Non-Toxic
inhibition [5]: Active
Activity_index [6]: 0.45
Activity [7]: 2.83 /millimeter
Activity_index [8]: 1.88
Activity [9]: Non-Toxic
Activity [10]: 193.5 um
Activity [12]: 12.02%
Activity [13]: 27.7%
Activity [14]: 6.51 1/mm
Activity_index [15]: 0.5
Activity [16]: 2.96 /millimeter
Activity [18]: 26.07%
